Source: ChEMBL document CHEMBL4428053, “Application of a Parallel Synthetic Strategy in the Discovery of Biaryl Acyl Sulfonamides as Efficient and Selective NaV1.7 Inhibitors” (J Med Chem, 2016)
≈ marks a conversion by molar mass, not a printed value. Calls of active or inactive are those of the source. No cut-off for these calls is given here.

What was measured:
[1] = molecular target: T1, Sodium channel protein type 9 subunit alpha (Homo sapiens, UniProt Q15858); assay: Displacement of [3H]-6,6-fused heteroaryl-sulfonamide derivative from human Nav1.7 expressed in HEK293 cell membranes preincubated for 30 mins followed by radioligand addition measured after 1 hr by scintillation counting analysis
T1 sequence (Q15858 whole entry, the tested form may be a part): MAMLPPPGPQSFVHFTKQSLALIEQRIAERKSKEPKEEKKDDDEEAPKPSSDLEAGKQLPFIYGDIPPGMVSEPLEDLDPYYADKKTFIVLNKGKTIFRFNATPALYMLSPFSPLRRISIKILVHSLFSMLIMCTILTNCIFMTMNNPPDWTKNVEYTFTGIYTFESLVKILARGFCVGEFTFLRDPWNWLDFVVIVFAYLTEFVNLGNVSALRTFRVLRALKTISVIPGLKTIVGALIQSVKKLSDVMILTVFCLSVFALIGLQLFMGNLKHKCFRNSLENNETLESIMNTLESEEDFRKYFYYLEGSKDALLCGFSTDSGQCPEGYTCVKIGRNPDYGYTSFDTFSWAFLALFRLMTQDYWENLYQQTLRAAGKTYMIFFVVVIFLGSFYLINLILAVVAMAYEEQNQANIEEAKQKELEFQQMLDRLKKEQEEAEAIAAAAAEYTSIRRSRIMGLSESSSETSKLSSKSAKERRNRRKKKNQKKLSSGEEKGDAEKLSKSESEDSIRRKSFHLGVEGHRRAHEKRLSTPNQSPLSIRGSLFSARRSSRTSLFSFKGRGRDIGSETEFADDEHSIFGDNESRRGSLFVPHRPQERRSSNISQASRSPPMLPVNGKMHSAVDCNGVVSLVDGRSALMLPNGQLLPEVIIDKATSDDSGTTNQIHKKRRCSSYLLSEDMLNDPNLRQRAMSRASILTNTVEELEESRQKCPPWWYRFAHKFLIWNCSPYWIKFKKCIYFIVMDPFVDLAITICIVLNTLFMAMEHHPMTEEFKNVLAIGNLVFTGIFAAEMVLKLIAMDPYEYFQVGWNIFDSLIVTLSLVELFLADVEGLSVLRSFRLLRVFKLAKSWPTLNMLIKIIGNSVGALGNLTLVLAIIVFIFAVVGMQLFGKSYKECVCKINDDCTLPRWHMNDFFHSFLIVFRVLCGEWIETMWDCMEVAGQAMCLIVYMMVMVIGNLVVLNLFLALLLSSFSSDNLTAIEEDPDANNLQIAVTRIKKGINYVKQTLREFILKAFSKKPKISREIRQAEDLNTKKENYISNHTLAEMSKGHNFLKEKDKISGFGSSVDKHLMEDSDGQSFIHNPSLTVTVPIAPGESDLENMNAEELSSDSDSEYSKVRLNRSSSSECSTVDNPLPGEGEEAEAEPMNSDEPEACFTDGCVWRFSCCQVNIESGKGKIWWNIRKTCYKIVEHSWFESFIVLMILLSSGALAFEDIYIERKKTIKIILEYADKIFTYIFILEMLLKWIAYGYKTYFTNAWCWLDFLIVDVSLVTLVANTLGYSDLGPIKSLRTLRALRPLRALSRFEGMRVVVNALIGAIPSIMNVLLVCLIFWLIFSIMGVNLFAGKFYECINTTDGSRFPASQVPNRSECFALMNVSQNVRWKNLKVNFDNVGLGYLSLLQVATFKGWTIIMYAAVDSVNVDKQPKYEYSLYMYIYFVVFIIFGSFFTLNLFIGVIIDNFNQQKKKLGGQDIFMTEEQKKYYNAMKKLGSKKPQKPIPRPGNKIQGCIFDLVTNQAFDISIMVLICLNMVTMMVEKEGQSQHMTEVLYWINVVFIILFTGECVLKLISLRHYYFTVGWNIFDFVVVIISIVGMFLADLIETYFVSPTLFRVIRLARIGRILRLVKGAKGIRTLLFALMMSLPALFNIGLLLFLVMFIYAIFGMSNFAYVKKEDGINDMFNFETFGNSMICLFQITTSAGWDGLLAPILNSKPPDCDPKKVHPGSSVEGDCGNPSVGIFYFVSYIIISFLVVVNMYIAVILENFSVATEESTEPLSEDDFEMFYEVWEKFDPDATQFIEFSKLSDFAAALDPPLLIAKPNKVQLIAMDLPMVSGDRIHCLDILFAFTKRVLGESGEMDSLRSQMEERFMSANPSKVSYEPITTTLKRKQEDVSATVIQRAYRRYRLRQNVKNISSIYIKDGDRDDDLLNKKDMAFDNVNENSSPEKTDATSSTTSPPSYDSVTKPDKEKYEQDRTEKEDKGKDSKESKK

[2] = molecular target: T2, Cytochrome P450 2C9 (Homo sapiens, UniProt P11712)
T2 sequence (P11712 whole entry): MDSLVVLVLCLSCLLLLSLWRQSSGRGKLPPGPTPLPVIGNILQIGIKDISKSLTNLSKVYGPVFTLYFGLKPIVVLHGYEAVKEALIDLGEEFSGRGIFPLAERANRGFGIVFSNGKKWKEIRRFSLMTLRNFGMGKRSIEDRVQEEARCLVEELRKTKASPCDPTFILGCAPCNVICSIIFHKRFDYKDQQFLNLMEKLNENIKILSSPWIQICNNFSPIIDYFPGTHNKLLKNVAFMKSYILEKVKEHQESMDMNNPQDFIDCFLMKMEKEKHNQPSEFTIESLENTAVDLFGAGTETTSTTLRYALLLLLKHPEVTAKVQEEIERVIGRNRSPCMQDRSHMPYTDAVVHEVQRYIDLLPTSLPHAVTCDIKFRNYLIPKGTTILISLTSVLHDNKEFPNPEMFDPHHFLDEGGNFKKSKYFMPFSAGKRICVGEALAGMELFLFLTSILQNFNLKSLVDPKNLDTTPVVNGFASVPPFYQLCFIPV

[3] = molecular target: T1, Sodium channel protein type 9 subunit alpha; assay: Inhibition of human Nav1.7 at resting/closed state expressed in HEK293 cells at -140 mV holding potential by manual whole cell patch clamp electrophysiology assay; assay type: cell-based
[4] = Half life in Harlan rat at 1 mg/kg, iv by LC-MS/MS analysis; assay type: ADME, organism-based; conditions: in vivo
Summary of the method: (§1)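 Male fed rats. The IV dose was given in 100% DMSO. The oral dose was given in 1% Tween 80, 2% HPMC, 97% water/NaOH (pH 8.5).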

[5] = AUC (infinity) in Harlan rat at 10 mg/kg, po by LC-MS/MS analysis; assay type: ADME, organism-based; set-up: dose 10 mg/kg, route oral, time infinity; conditions: in vivo; summary of the method: as §1
[6] = system: Mus musculus; assay: In vivo inhibition of Nav1.7 in C57BL/6 mouse assessed as unbound plasma concentration required to reduce histamine-induced scratching bouts at 100 mg/kg, po administered 4 hrs prior to histamine challenge measured for 15 mins; assay type: functional, organism-based
Summary of the method: (§2)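 Mice were dosed orally with vehicle, diphenhydramine (30 mg/kg, n = 8) or test article at 30 (n = 9), 100 (n = 10) or 300 (n = 10) mg/kg; vehicle n = 12. All groups received histamine intradermally. Total scratch bouts were counted, with unbound plasma concentration reported per dose. Statistics: one-way ANOVA with Dunnett's test versus vehicle.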

[7] = Free plasma concentration in naive C57BL/6 mouse assessed as effect on basic locomotor movement at 300 mg/kg, po measured after 4 hrs for 60 mins by open field test; assay type: ADME, organism-based; conditions: in vivo
Summary of the method: (§3)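 Naive mice were dosed orally with vehicle or test article at 30, 100 or 300 mg/kg (n = 10 per group). Total basic movement in an open-field arena was recorded after dosing, and unbound plasma concentration was reported per dose.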

[8] = Clearance in Harlan rat at 1 mg/kg, iv by LC-MS/MS analysis; assay type: ADME, organism-based; conditions: in vivo; summary of the method: as §1
[9] = Protein binding in mouse plasma at 5 uM after 45 mins by LC-MS/MS analysis; assay type: ADME, cell-free; conditions: read-out: PPB (converted)
[10] = molecular target: T3, Cytochrome P450 2D6 (Homo sapiens, UniProt P10635)
T3 sequence (P10635 whole entry): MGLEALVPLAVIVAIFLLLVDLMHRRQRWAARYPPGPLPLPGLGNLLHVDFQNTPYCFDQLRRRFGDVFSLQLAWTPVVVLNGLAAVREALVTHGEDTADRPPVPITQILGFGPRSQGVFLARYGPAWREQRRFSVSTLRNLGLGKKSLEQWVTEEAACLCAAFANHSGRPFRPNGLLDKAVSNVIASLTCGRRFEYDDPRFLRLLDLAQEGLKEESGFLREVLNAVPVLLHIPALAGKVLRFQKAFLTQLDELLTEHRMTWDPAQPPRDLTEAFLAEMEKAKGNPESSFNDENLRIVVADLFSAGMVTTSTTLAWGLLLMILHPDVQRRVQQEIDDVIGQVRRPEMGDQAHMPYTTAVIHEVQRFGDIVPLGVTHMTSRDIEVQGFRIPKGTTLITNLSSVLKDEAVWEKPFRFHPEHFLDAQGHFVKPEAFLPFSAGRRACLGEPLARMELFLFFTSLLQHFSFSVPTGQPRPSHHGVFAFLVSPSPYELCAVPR

[11] = AUC (infinity) in Harlan rat at 1 mg/kg, iv by LC-MS/MS analysis; assay type: ADME, organism-based; set-up: dose 1 mg/kg, route intravenous, time infinity; conditions: in vivo; summary of the method: as §1
[12] = Volume of distribution in Harlan rat at 1 mg/kg, iv by LC-MS/MS analysis; assay type: ADME, organism-based; conditions: in vivo; summary of the method: as §1
[13] = molecular target: Sodium channel protein type 2 subunit alpha (Homo sapiens, UniProt Q99250); assay: Inhibition of human Nav1.2 expressed in CHO cells assessed as reduction in peak inward current by manual whole cell patch clamp electrophysiology assay; assay type: cell-based
Chain of Sodium channel protein type 2 subunit alpha (Q99250 whole entry): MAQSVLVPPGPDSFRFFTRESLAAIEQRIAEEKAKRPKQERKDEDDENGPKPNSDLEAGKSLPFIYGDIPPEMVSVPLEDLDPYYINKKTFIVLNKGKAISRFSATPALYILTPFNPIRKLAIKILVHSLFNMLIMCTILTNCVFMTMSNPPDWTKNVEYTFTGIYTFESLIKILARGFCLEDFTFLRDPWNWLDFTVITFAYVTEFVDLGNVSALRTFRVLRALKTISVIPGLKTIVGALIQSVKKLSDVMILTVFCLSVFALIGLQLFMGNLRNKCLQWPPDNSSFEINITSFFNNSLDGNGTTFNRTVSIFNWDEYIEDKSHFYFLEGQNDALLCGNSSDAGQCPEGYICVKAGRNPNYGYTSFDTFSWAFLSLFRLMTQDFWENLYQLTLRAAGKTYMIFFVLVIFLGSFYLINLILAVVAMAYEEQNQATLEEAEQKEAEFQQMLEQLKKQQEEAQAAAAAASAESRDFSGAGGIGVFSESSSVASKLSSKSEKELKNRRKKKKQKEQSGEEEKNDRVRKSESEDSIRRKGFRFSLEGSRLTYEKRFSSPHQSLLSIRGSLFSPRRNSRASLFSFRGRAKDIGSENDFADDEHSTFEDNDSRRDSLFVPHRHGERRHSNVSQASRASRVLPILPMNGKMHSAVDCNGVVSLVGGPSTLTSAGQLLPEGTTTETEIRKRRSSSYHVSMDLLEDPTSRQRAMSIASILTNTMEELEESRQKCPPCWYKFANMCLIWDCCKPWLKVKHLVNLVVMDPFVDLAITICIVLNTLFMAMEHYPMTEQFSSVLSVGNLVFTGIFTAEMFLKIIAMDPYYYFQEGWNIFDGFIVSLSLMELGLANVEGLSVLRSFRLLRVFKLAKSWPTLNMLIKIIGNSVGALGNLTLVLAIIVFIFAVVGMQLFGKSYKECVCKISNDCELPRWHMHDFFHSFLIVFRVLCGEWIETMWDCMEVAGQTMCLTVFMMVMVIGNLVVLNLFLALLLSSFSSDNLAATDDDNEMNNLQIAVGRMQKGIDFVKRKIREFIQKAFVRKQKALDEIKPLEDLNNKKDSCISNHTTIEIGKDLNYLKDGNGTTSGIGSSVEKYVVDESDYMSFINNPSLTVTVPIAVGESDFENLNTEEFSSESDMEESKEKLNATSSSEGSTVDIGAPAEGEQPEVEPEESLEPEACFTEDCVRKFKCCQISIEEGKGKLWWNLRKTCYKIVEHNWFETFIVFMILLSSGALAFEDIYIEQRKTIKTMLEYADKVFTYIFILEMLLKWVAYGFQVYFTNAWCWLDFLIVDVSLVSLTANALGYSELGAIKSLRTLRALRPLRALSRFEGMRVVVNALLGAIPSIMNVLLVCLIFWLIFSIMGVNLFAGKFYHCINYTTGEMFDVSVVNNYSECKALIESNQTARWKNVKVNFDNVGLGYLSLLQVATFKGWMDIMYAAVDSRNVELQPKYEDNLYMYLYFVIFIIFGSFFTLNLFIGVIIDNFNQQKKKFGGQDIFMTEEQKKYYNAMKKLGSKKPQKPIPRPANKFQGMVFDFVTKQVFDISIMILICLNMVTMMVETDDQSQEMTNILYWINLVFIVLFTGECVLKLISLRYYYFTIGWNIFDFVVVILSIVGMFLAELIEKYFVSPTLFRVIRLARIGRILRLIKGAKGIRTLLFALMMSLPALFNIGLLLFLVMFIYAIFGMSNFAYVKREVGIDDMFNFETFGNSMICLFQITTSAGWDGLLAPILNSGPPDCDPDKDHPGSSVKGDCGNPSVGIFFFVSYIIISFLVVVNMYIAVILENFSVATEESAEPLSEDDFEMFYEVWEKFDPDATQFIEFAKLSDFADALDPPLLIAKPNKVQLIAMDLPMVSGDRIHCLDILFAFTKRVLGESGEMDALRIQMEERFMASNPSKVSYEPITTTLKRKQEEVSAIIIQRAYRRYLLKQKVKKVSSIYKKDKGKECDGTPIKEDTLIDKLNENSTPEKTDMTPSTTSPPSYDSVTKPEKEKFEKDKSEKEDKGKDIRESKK

[14] = Unbound plasma concentration in C57BL/6 mouse model of histamine-induced scratching at 100 mg/kg, po administered 4 hrs prior to histamine challenge; assay type: ADME, organism-based; conditions: in vivo; summary of the method: as §2
[15] = molecular target: Cytochrome P450 3A4 (Homo sapiens, UniProt P08684)
[16] = molecular target: T3, Cytochrome P450 2D6; remark: listed apart in the source
[17] = molecular target: Sodium channel protein type 9 subunit alpha (Mus musculus, UniProt Q62205); assay: Inhibition of Nav1.7 in C57BL/6 mouse DRG neurons assessed as reduction in native TTX-S current amplitude by manual patch clamp electrophysiology assay
[18] = molecular target: T2, Cytochrome P450 2C9; remark: listed apart in the source
[19] = Apparent passive permeability in MDCK cells at 5 uM after 120 mins by LC/MS/MS analysis; assay type: ADME, cell-based, Canis lupus familiaris; conditions: dog
[20] = Free plasma concentration in naive C57BL/6 mouse assessed as effect on basic locomotor movement at 100 mg/kg, po measured after 4 hrs for 60 mins by open field test; assay type: ADME, organism-based; conditions: in vivo; summary of the method: as §3
[21] = molecular target: Sodium channel protein type 3 subunit alpha (Homo sapiens, UniProt Q9NY46); assay: Inhibition of human Nav1.3 expressed in CHO cells assessed as reduction in peak inward current by manual whole cell patch clamp electrophysiology assay; assay type: cell-based
[22] = in vitro; conditions: human, liver microsomes
[23] = system: Mus musculus; assay: In vivo inhibition of Nav1.7 in C57BL/6 mouse assessed as reduction in histamine-induced scratching bouts at 30 mg/kg, po administered 4 hrs prior to histamine challenge measured for 15 mins; assay type: functional, organism-based; summary of the method: as §2
[24] = physchem; conditions: PBS, pH 7.4
[25] = Unbound plasma concentration in C57BL/6 mouse model of histamine-induced scratching at 30 mg/kg, po administered 4 hrs prior to histamine challenge; assay type: ADME, organism-based; conditions: in vivo; summary of the method: as §2
[26] = molecular target: T1, Sodium channel protein type 9 subunit alpha; assay: Inhibition of human Nav1.7 at 20% inactivated state expressed in HEK293 cells at -140 mV holding potential followed by channel inactivation by manual whole cell patch clamp electrophysiology assay; assay type: cell-based
Summary of the method: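 Tested on channels about 20% inactivated.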

[27] = Free plasma concentration in naive C57BL/6 mouse assessed as effect on basic locomotor movement at 30 mg/kg, po measured after 4 hrs for 60 mins by open field test; assay type: ADME, organism-based; conditions: in vivo; summary of the method: as §3
[28] = molecular target: Voltage-gated inwardly rectifying potassium channel KCNH2 (Homo sapiens, UniProt Q12809)
[29] = molecular target: T1, Sodium channel protein type 9 subunit alpha; assay: Inhibition of human Nav1.7 expressed in HEK293 cells assessed as use-dependent block at pulse 26 by ionworks quattro electrophysiology assay; assay type: cell-based
[30] = system: Mus musculus; assay: In vivo inhibition of Nav1.7 in C57BL/6 mouse assessed as reduction in histamine-induced scratching bouts at 300 mg/kg, po administered 4 hrs prior to histamine challenge measured for 15 mins; assay type: functional; conditions: C57BL/6, po; summary of the method: as §2
[31] = in vitro; conditions: rat, liver microsomes
[32] = molecular target: Sodium channel protein type 9 subunit alpha (Rattus norvegicus, UniProt O08562); assay: Inhibition of rat Nav1.7 expressed in HEK293T cells incubated for 3 to 5 mins at -125 mV holding potential by electrophysiology assay; assay type: cell-based

IC50 [1]: 0.017 µM
IC50 [2]: 45.3 µM
IC50 [3]: > 30 µM
half-life [4]: 1.84 h
AUC(0-inf) [5]: 377 µM·h
Cp(f) [7]: 3720 nM
clearance [8]: 6.5 mL/min/kg
fraction unbound at 0.75 h, 5 µM [9]: 0.014
IC50 [10]: > 50 µM
AUC(0-inf) [11]: 5.4 µM·h
Vd [12]: 0.93 L/kg
IC50 [13]: 9.8 µM
Cp(f) [14]: 1270 nM
IC50 [15]: > 50 µM
IC50 [16]: > 50 µM
IC50 [17]: 0.27 µM
IC50 [18]: 49.6 µM
Papp at 2 h, 5 µM [19]: 22.4 ×10⁻⁶ cm/s
Cp(f) [20]: 2390 nM
IC50 [21]: 12.5 µM
microsomal CLint at 1 µM [22]: 27 µL/min/mg
solubility thermodynamic at 24 h [24]: 398 µM (≈ 194 µg/mL)
Cp(f) [25]: 294 nM
IC50 [26]: 0.051 µM
Cp(f) [27]: 640 nM
IC50 [29]: 0.042 µM
microsomal CLint at 1 µM [31]: < 14 µL/min/mg
IC50 [32]: 3.69 µM
SMILES: COc1cc(C(=O)NS(C)(=O)=O)c(F)cc1-c1cnc(Oc2cc(F)ccc2F)c(Cl)c1
Activity [6]: inactive
inhibition [23]: inactive
Ki [28]: > 30 µM
inhibition in vivo at 300 mg/kg [30]: 75%
